Reference: ChEMBL document CHEMBL1800036, “A novel HDAC inhibitor with a hydroxy-pyrimidine scaffold” (Bioorg Med Chem Lett, 2011)

Key:
[1] = biological target: T1, Histone deacetylase 7 (Homo sapiens, UniProt Q8WUI4); assay: Inhibition of recombinant HDAC7 assessed as inhibition of fluorogenic aminocoumarin release from substrate by trypsin-coupled biochemical assay
T1 sequence (Q8WUI4 whole entry): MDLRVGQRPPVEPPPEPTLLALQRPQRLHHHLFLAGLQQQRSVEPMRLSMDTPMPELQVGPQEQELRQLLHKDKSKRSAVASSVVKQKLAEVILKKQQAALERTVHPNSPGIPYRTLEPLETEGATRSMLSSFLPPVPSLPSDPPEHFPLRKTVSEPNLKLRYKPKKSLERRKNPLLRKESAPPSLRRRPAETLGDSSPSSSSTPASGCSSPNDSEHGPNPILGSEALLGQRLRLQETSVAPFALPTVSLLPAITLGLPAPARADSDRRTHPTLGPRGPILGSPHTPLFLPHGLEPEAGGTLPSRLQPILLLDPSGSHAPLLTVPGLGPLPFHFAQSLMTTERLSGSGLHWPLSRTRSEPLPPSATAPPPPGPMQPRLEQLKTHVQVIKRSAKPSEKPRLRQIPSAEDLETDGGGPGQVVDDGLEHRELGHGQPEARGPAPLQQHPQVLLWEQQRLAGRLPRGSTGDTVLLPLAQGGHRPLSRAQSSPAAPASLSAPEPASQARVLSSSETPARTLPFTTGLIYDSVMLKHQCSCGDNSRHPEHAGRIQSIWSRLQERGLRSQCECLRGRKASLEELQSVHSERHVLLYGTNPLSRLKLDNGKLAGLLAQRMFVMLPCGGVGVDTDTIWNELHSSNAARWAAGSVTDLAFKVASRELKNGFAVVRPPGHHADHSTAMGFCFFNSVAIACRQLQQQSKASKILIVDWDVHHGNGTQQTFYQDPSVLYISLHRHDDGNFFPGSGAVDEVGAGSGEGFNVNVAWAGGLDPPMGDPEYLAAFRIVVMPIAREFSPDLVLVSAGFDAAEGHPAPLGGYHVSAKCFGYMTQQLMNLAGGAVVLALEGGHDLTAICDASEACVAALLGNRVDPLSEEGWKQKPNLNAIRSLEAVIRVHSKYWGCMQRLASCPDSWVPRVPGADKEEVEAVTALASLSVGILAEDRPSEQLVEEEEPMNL

[2] = biological target: Histone deacetylase 9 (Homo sapiens, UniProt Q9UKV0); assay: Inhibition of recombinant HDAC9 assessed as inhibition of fluorogenic aminocoumarin release from substrate by trypsin-coupled biochemical assay
Chain of Histone deacetylase 9 (Q9UKV0 whole entry): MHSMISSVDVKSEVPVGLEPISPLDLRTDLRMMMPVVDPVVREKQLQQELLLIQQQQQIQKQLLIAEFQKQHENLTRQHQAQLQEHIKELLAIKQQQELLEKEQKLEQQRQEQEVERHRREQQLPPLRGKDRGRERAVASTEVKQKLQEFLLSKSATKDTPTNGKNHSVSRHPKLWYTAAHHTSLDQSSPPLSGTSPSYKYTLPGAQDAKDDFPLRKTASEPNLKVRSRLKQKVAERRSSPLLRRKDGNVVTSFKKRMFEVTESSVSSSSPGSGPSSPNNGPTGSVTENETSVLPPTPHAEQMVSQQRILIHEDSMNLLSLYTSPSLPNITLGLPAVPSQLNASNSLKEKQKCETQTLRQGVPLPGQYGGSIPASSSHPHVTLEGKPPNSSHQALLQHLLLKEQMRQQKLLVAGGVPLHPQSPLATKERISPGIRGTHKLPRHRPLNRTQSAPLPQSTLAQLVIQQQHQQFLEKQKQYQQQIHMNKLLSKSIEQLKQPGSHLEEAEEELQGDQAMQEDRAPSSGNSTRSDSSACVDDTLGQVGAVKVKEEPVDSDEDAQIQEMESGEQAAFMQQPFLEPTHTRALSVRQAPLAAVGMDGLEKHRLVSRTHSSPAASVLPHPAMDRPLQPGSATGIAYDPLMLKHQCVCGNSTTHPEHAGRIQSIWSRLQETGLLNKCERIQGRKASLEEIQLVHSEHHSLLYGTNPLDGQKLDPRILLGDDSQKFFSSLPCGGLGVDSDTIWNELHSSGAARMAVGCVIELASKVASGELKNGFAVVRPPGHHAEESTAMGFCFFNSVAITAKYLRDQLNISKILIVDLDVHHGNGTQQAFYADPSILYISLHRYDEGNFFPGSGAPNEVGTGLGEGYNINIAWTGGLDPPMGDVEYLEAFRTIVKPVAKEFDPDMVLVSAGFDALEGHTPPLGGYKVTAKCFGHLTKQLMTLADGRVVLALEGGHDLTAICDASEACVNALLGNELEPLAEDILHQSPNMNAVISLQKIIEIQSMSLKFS
Procedure, shortened: (§1)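 Trypsin-coupled fluorogenic assay. Substrate is an acetylated lysine tripeptide amide-linked to aminocoumarin (AMC). HDAC deacetylation allows trypsin to release AMC, and the fluorescence increase is read. Compound was tested at various concentrations and normalized to a DMSO control. IC50 was derived by non-linear regression fit.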

[3] = biological target: T2, Histone deacetylase 8 (Homo sapiens, UniProt Q9BY41); assay: Inhibition of recombinant HDAC8 assessed as inhibition of fluorogenic aminocoumarin release from substrate by trypsin-coupled biochemical assay; procedure, shortened: as §1
T2 sequence (Q9BY41 whole entry): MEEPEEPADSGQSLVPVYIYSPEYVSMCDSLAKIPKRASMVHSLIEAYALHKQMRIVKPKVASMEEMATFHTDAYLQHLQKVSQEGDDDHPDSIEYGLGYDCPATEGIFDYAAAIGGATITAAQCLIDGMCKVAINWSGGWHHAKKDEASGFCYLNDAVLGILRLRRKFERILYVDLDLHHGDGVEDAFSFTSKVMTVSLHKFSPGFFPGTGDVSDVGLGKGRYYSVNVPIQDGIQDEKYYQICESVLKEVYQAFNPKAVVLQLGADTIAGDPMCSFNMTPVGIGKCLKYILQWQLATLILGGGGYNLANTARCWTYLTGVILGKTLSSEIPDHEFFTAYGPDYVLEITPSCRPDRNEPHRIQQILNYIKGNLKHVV

[4] = biological target: Histone deacetylase 1 (Homo sapiens, UniProt Q13547); assay: Inhibition of recombinant HDAC1 assessed as inhibition of fluorogenic aminocoumarin release from substrate by trypsin-coupled biochemical assay; procedure, shortened: as §1
Chain of Histone deacetylase 1 (Q13547 whole entry): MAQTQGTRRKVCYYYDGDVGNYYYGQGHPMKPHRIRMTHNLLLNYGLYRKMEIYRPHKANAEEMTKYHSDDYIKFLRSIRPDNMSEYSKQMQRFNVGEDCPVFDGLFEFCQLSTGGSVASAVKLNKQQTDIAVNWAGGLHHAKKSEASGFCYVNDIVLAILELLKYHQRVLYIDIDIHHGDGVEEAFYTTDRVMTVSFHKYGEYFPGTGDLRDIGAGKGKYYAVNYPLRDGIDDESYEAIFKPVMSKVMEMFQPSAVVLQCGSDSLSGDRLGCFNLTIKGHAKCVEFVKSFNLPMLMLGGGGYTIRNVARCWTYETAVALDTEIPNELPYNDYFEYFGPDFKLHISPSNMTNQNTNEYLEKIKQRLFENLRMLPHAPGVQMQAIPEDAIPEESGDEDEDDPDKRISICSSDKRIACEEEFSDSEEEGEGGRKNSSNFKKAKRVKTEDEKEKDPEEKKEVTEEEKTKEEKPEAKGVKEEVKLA

[5] = biological target: Histone deacetylase 5 (Homo sapiens, UniProt Q9UQL6); assay: Inhibition of recombinant HDAC5 assessed as inhibition of fluorogenic aminocoumarin release from substrate by trypsin-coupled biochemical assay; procedure, shortened: as §1
Chain of Histone deacetylase 5 (Q9UQL6 whole entry): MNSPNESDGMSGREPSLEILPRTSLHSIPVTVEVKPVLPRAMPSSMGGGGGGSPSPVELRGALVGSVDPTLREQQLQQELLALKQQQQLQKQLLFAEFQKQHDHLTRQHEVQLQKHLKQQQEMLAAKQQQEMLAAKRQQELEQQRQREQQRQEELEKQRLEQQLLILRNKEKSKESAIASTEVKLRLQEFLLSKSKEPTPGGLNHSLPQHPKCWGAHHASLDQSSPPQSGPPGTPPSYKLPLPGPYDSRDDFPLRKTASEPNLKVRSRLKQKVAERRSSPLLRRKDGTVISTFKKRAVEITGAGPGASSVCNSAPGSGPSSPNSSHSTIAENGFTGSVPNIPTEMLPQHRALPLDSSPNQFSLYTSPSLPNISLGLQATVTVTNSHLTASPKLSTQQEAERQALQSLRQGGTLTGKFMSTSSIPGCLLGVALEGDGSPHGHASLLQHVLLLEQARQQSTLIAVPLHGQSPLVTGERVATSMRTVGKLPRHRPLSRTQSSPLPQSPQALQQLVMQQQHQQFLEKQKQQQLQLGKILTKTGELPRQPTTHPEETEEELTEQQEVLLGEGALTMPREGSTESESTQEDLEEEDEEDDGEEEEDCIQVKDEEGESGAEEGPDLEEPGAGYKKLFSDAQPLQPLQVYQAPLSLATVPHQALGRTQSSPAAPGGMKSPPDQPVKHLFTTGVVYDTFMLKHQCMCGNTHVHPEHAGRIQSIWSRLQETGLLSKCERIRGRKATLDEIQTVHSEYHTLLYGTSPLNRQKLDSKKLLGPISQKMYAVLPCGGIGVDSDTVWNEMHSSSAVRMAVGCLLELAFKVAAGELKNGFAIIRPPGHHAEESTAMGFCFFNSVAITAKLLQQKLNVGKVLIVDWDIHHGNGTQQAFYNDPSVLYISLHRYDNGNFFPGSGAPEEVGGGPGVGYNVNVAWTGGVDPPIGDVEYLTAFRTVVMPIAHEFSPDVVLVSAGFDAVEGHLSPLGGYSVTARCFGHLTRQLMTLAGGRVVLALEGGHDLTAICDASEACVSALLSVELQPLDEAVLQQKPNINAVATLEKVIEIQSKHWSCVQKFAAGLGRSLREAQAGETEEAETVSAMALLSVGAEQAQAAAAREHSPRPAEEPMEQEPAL

[6] = biological target: Histone deacetylase 3 (Homo sapiens, UniProt O15379); assay: Inhibition of recombinant HDAC3 assessed as inhibition of fluorogenic aminocoumarin release from substrate by trypsin-coupled biochemical assay; procedure, shortened: as §1
Chain of Histone deacetylase 3 (O15379 whole entry): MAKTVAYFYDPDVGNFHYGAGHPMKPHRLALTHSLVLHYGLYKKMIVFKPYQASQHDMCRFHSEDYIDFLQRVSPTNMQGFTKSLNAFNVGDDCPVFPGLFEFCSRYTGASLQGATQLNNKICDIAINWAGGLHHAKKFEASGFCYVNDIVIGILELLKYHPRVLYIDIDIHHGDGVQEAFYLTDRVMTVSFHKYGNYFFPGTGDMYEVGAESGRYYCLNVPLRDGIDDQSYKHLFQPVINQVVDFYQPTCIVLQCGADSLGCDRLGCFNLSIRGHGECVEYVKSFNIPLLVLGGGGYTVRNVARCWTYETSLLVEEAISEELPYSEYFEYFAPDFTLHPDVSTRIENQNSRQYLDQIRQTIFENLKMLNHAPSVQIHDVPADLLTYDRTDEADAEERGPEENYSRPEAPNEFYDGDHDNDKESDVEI

[7] = biological target: T3, Protein deacetylase HDAC6 (Homo sapiens, UniProt Q9UBN7); assay: Inhibition of recombinant HDAC6 assessed as inhibition of fluorogenic aminocoumarin release from substrate by trypsin-coupled biochemical assay; procedure, shortened: as §1
T3 sequence (Q9UBN7 whole entry): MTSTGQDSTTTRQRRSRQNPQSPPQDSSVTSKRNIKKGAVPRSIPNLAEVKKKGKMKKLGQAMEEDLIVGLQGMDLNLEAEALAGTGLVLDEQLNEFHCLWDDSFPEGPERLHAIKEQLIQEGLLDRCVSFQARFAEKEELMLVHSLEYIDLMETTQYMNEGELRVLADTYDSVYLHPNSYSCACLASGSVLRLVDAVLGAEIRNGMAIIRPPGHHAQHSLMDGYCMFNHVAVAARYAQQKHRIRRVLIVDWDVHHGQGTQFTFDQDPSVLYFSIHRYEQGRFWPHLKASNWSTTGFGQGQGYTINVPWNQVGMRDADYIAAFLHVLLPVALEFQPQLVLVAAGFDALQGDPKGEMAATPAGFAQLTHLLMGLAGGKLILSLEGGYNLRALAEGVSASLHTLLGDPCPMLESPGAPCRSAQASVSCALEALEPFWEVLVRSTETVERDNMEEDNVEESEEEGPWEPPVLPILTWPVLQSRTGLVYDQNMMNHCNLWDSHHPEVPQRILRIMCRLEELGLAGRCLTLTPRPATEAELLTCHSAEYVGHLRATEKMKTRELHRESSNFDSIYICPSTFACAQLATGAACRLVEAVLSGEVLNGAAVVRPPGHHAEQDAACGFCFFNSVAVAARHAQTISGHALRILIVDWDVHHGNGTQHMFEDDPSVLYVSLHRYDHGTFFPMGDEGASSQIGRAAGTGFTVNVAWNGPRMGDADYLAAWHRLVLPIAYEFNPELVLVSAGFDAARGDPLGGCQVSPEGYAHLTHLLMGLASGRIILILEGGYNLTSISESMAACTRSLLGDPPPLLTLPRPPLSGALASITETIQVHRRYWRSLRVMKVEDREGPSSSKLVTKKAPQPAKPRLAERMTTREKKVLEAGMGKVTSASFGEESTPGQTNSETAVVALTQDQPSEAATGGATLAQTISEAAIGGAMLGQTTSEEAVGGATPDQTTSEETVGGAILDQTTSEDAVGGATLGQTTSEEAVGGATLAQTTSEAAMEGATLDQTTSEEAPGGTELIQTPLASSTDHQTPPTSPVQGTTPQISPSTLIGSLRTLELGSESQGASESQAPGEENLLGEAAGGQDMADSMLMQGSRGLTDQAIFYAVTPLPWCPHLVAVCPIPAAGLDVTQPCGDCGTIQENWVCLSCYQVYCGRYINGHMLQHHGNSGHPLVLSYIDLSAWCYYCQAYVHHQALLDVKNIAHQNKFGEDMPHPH

[8] = biological target: Histone deacetylase 2 (Homo sapiens, UniProt Q92769); assay: Inhibition of recombinant HDAC2 assessed as inhibition of fluorogenic aminocoumarin release from substrate by trypsin-coupled biochemical assay
Chain of Histone deacetylase 2 (Q92769 whole entry): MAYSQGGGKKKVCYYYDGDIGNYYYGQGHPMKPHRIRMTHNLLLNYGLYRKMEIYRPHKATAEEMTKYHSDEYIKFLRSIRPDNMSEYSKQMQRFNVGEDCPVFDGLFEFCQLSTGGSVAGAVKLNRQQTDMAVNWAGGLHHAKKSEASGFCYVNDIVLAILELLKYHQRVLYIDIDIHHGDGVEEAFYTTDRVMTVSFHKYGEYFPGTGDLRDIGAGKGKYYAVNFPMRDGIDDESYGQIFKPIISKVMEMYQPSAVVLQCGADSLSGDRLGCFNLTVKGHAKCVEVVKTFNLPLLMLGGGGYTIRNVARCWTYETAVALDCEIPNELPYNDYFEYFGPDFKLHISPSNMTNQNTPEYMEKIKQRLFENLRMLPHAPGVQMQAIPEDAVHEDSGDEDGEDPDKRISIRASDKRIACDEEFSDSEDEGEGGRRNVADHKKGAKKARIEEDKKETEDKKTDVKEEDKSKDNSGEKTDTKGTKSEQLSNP

[9] = biological target: Histone deacetylase 4 (Homo sapiens, UniProt P56524); assay: Inhibition of recombinant HDAC4 assessed as inhibition of fluorogenic aminocoumarin release from substrate by trypsin-coupled biochemical assay; procedure, shortened: as §1
Chain of Histone deacetylase 4 (P56524 whole entry): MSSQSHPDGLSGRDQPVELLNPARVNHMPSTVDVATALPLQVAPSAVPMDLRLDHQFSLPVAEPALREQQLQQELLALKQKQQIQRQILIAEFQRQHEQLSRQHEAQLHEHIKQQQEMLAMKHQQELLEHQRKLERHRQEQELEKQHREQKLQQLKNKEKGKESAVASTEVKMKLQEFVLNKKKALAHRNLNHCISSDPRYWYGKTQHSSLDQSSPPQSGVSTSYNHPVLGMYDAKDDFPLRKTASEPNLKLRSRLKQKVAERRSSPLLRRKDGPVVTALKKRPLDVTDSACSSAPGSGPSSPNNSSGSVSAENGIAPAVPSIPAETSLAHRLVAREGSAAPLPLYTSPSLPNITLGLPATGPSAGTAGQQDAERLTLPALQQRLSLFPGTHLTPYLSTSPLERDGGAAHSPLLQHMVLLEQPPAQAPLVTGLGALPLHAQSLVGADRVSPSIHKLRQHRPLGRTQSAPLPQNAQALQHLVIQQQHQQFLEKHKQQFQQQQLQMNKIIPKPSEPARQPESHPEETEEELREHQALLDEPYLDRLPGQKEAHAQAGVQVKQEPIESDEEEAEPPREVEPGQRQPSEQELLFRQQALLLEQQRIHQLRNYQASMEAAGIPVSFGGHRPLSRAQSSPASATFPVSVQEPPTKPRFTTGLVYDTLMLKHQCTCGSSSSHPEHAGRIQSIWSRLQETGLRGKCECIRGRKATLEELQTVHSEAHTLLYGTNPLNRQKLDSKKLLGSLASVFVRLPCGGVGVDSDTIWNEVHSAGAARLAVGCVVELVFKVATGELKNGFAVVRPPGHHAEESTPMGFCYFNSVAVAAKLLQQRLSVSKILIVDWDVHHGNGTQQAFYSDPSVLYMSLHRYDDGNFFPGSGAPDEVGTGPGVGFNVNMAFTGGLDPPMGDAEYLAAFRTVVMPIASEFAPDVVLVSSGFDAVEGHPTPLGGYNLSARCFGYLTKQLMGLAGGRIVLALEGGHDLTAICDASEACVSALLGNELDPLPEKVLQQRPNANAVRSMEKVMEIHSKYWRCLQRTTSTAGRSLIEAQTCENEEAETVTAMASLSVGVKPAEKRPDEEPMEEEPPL

Row | Structure (SMILES) | IC50 [1] [µM] | IC50 [2] [µM] | IC50 [3] [µM] | IC50 [4] [µM] | IC50 [5] [µM] | IC50 [6] [µM] | IC50 [7] [µM] | IC50 [8] [µM] | IC50 [9] [µM]
1 | COc1cc(C)nc(SCC(=O)c2ccc(NC(C)=O)cc2)n1 | > 100 | > 100 | > 100 | > 100 | > 100 | > 100 | > 100 | > 100 | > 100
2 | Cc1cc(=O)[nH]c(SCC(=O)c2ccc(NC(=O)c3ccccc3)cc2)n1 | > 100 | > 100 | > 100 | > 100 | > 100 | > 100 | 10.8 | > 100 | > 100
3 | CC(=O)Nc1ccc(C(=O)CSc2cccc(O)c2)cc1 | > 100 | > 100 | > 100 | > 100 | > 100 | > 100 | > 100 | > 100 | > 100
4 | Cc1cc(O)nc(SCC(=O)C(C)(C)C)n1 | > 100 | > 100 | > 100 | > 100 | > 100 | > 100 | > 100 | > 100 | > 100
5 | Cc1cc(O)nc(SCC(=O)c2ccccc2)n1 | 13.7 | > 100 | > 100 | > 100 | > 100 | > 100 | > 100 | > 100 | > 100
6 | CC(=O)Nc1ccc(C(=O)CSc2nc(C)cc(C)n2)cc1 | > 100 | > 100 | > 100 | > 100 | > 100 | > 100 | > 100 | > 100 | > 100
7 | COC(=O)CSc1nc(C)cc(=O)[nH]1 | > 100 | > 100 | > 100 | > 100 | > 100 | > 100 | > 100 | > 100 | > 100
8 | CC(=O)Nc1ccc(C(=O)COc2cc(C)cc(=O)[nH]2)cc1 | > 100 | > 100 | > 100 | > 100 | > 100 | > 100 | > 100 | > 100 | > 100
9 | Cc1cc(=O)[nH]c(SCC(=O)c2ccc(C(C)(C)C)cc2)n1 | > 100 | > 100 | > 100 | > 100 | 94.3 | > 100 | > 100 | > 100 | > 100
10 | COc1ccc(C(=O)CSc2nc(C)cc(O)n2)cc1 | > 100 | > 100 | > 100 | > 100 | > 100 | > 100 | 60.9 | > 100 | > 100
11 | CC(=O)N(C)c1ccc(C(=O)CSc2nc(C)cc(O)n2)cc1 | > 100 | > 100 | > 100 | > 100 | > 100 | > 100 | > 100 | > 100 | > 100
12 | CC(=O)Nc1ccc(C(=O)CSc2nccc(C)n2)cc1 | > 100 | > 100 | > 100 | > 100 | > 100 | > 100 | > 100 | > 100 | > 100
13 | Cc1cc(=O)[nH]c(SCC(=O)c2ccc(O)cc2)n1 | > 100 | > 100 | > 100 | > 100 | > 100 | > 100 | 40.1 | > 100 | > 100
14 | CC(=O)CSc1nc(C)cc(=O)[nH]1 | > 100 | > 100 | > 100 | > 100 | > 100 | > 100 | > 100 | > 100 | > 100
15 | Cc1cc(O)nc(SCC(=O)c2ccc(Cl)cc2)n1 | > 100 | > 100 | > 100 | 82.3 | > 100 | 86.4 | 12.9 | 67 | > 100
16 | CC(=O)Nc1ccc(C(=O)COc2nc(C)cc(O)n2)cc1 |  | 11.7 | > 100 | > 100 | 16.7 | > 100 | 88 | > 100 | 54.2
17 | CC(=O)Nc1ccc(C(O)CSc2nc(C)cc(O)n2)cc1 (stereo not given) | > 100 | > 100 | > 100 | > 100 | > 100 | > 100 | > 100 | > 100 | > 100
18 | CC(=O)Nc1ccc(CSc2nc(C)cc(O)n2)cc1 | > 100 | > 100 | > 100 | > 100 | > 100 | > 100 | > 100 | > 100 | > 100
19 | Cc1cc(O)nc(SCC(=O)c2ccc(O)c(O)c2)n1 | > 100 | > 100 | > 100 | > 100 | > 100 | > 100 | 16.7 | > 100 | > 100
